Assay outcomes deposited in PubChem by several laboratories.
Hits are enriched below; roughly 1.8% of the tested compounds scored in any of these assays.
Rpn11 block: Rpn11 (human) deubiquitinase inhibition | calls only at 20 µM | AID 588493 | human 26S proteasome, Ub4-pepOG fluorescence polarization; 20S core pre-blocked with epoxomicin | actives 0.59% (n = 360,000);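 active = inhibition at 20 µM, scaled to each plate's controls, above about 33%, limit read from the data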
Target sequence (O00487 whole entry, looked up): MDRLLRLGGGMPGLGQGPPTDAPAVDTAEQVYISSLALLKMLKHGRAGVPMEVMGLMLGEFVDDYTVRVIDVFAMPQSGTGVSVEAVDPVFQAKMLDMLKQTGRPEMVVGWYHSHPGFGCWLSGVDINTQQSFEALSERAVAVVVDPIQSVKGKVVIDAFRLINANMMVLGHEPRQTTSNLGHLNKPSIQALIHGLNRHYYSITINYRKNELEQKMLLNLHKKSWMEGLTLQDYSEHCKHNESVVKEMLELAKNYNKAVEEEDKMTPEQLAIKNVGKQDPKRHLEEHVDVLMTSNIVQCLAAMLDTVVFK
CSN inh: inhibitors of human CSN-mediated cullin deneddylation; actives 0.38% (n = 360,000); inhibition, % at 12.5 µM; Q92905; Purified CSN, SCF-Nedd8-OG deneddylation, fluorescence polarization;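 active = pattern-corrected inhibition above about 35%, with an unprinted fluorescence ratio check between 0.5 and 1.5, limit read from the data, passing the limit was not always enough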;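 also: 0% = enzyme with substrate and 100% = substrate without enzyme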
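Material: purified human Csn5 enzyme expressed in HEK293T cells / Medium: Tris buffer pH 7.5, NaCl, DTT, Tween-20, trehalose, ovalbumin / Compound dosing: 12.5 µM single point / Schedule: 90 min incubation of compound, enzyme and substrate at room temperature / Signal: fluorescence polarization of the substrate / Control set: no-enzyme wells high, enzyme-with-substrate wells low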
TPT1 inhibitor: inhibitors of Candida albicans tRNA 2'-phosphotransferase TPT1; recombinant caTPT1, FP RNA substrate dephosphorylation; inhibition, % at 5 µM; actives 0.81% (n = 300,000); AID 1962;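 active = inhibition above the mean of all tested compounds plus 3 SD, set per screening campaign, cut at about 24% in these data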;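 also: plate controls were DMSO alone for no effect and ferristatin control at 100 nM for full effect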
HNF4A DNA FP: change in binding of human HNF4 alpha to DNA. P41235. HNF4a-FITC DNA binding, fluorescence polarization, 1 h. activity change, % at 10 µM. actives 0.3% (n = 360,000). AID 1224865; in the data active = activity change above about 30%, passing the limit was not always enough
SENP1 inh: blocks the human SENP1 SUMO protease catalytic domain; AID 624204; actives 0.21% (n = 360,000); recombinant SENP1 catalytic domain, CyPet-SUMO1-YPet FRET cleavage; inhibition, % at 10 µM;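 active = inhibition at least 30% at 10 µM, raw YFP signal under a set limit, fluorescence ratio 0.5 to 1.5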;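 also: 0% = enzyme with DMSO and 100% = no enzyme wells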
Target sequence (Q9P0U3 419-644 limits assumed): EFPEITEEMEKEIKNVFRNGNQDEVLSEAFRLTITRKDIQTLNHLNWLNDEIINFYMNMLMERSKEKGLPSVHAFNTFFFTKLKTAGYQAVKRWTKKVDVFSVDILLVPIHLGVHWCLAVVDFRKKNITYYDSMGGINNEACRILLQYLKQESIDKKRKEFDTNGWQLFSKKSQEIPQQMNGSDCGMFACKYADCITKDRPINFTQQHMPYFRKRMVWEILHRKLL
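Test system: hSENP1 catalytic domain, recombinant; Amount: 20 pM final SENP1 enzyme; Medium: Tris pH 8 buffer plus EDTA, NaCl, BME, BSA, NP40, catalase; Schedule: 50 min enzyme reaction, room temperature, light-protected; Technique: FRET fluorescence in CFP and YFP emission channels; Controls: no-enzyme wells low, DMSO-plus-enzyme wells high control.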
UBC9 SUMO inh: SUMOylation inhibition; actives 0.36% (n = 290,000); AID 2006; P63279; HTRF SUMOylation assay, SAE1/SAE2 + UBC9, in vitro; inhibition, % at 35 µM; in the data active = inhibition above about 50%, passing the limit was not always enough
Target sequence (P63279 whole entry, looked up): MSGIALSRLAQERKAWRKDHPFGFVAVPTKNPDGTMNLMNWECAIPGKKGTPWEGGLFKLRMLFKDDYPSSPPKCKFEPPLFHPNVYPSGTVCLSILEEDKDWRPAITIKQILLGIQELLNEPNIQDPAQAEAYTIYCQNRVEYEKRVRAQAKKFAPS
SENP1 inh conf: SENP1 (human) inhibition, single concentration confirmation | shares compounds with SENP1 inh | recombinant SENP1, CyPet-SUMO1-YPet FRET cleavage | inhibition, % at 10 µM | actives 34% (n = 520) | AID 651678; in the data active = inhibition mostly above about 35%, no sharp cut-off; inactive = mostly below about 32%;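 also: 0% = enzyme with DMSO and 100% = no enzyme control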
SENP1 kin conf: confirmation of human SENP1 SUMO protease inhibitors, kinetic | shares compounds with SENP1 inh | recombinant SENP1, CyPet-SUMO1-YPet FRET kinetic cleavage | inhibition, % at 10 µM | actives 26% (n = 520); in the data active = inhibition mostly above about 32%, no sharp cut-off; inactive = mostly below about 29%;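 also: 0% = DMSO with enzyme and 100% = no enzyme substrate only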
The depositor's hits bear a star; i = inactive; x = not tested or not shown; ! = not confirmed by another sample.

SMILES	Rpn11 block	CSN inh	TPT1 inhibitor	HNF4A DNA FP	SENP1 inh	UBC9 SUMO inh	SENP1 inh conf	SENP1 kin conf
CCCCCC(=O)N1C[C@H](O)[C@@H](n2cc(COC(=O)c3ccccc3)nn2)C[C@@H]1c1ccccc1	i	-4.5	x	1.5	-1.0	x	x	x
Cc1sc(-c2ccccn2)nc1OC(=O)c1ccc(Cl)c(Cl)c1	i	-1.1	2.5	0.4	3.1	5.5	x	x
Cc1noc(C)c1C(=O)OCC(=O)Nc1ccccc1SCC#N	i	6.2	x	0.6	43.5*	x	17.4	13.7
COc1ccc(-c2noc(CN(C)Cc3ccc(C)o3)n2)cc1	i	2.5	-5.6	4.9	-4.1	0.5	x	x
O=C1N=C(N2CCOCC2)S/C1=C/c1ccc(-c2ccccc2Cl)o1	i	2.8	1.6	-41.5	-24.3	8.7	x	x
Cc1cc(C(=O)OCC(=O)N(CC(C)C)c2c(N)n(Cc3ccccc3)c(=O)[nH]c2=O)c2ccccc2n1	i	-3.0	3.2	-2.4	-16.3	x	x	x
O=C1CCCc2c1cc(C(=O)Nc1ccc(Br)cn1)c(=O)n2-c1ccccc1	i	-0.8	0.5	-1.4	69.8*	17.7	-9.9	-8.1
Nc1nnc(-c2ccco2)s1	i	0.5	1.5	2.3	-4.7	7.8	x	x
COc1ccc2c(c1)c1nc3ccccc3nc1n2Cc1ccc(OC)c(OC)c1	i	-5.7	1.9	-7.1	38.6*	21.7	62.8*	52.0*
Cc1cccc(-c2noc(-c3cc4ccccc4oc3=O)n2)c1	i	-2.1	-2.7	-2.3	51.1*	23.4	-0.2	6.4
COc1cc2cc(C#N)c(SCC(=O)N3CCOCC3)nc2cc1OC	i	3.4	0.7	1.9	-18.5	11.1	x	x
Nc1nc(N)c2sc3nc(C(F)(F)F)cc(C(F)(F)F)c3c2n1	i	2.2	4.9	6.2	67.9*	1.3	34.5*	25.2
COC(=O)CSc1nc2cc(OC)ccc2cc1C#N	i	-4.3	1.9	-1.3	37.4*	-1.8	16.4	3.0
CCOc1cc(/C=C2\CCCc3c2nc2ccccc2c3C(=O)O)ccc1OC	i	-18.2	-86.9	-88.1	-24.9	21.3	x	x
COc1ccccc1Nc1ccc([N+](=O)[O-])cc1N	i	4.2	6.2	4.5	49.4*	-12.4	29.4	17.1
COc1ccccc1C1C2=C(N=c3s/c(=C/c4cccc(OCC(=O)O)c4)c(=O)n31)c1ccccc1CC2 (stereo not given)	i	5.4	9.1	-0.5	35.6*	20.4	44.3*	20.6
CCOc1ccc(CNS(=O)(=O)c2c(C)nc3sccn3c2=O)cc1OC	i	8.6	-2.3	-0.4	-0.5	6.7	x	x
COc1ccc(-c2ccccc2C2=CC(=O)CC(C)(C)C2=O)cc1	i	-2.7	x	3.6	32.8*	x	-2.2	1.0
CC(C)(C)N=Cc1c(O)ccc2oc3c(c12)CCCC3	i	-3.5	-3.7	-67.6	30.9*	2.1	3.7	0.1
Nc1ccc2oc(=O)c(-c3ccccc3)cc2c1	i	-4.5	-1.8	-1.7	67.9*	20.4	17.1	16.5
CC(C)Nc1nc(NC(C)C)nc(Oc2ccc(=O)n(C)n2)n1	i	5.4	-4.2	1.9	-3.7	-3.9	x	x
Cn1c(=O)oc2cc(S(=O)(=O)NCc3ccc(C(=O)O)cc3)ccc21	x	16.9	17.0	5.3	28.3*	9.1	17.1	1.9
CCOC(=O)C1=C(C)N=c2s/c(=C\c3ccc(C(=O)O)cc3)c(=O)n2C1c1ccc(OC)cc1OC (stereo not given)	i	7.4	0.9	1.5	19.0	x	x	x
N=c1occ(C(=O)c2cc(F)ccc2O)cc1C(=O)NC1CCCCC1	i	-5.8	1.6	1.4	30.3*	-3.2	6.2	13.1
CC(=O)NC(c1ccccc1)c1cc([N+](=O)[O-])c2cccnc2c1O (stereo not given)	i	-1.2	-1.4	4.5	-0.9	6.6	x	x
SMILES	Rpn11 block	CSN inh	TPT1 inhibitor	HNF4A DNA FP	SENP1 inh	UBC9 SUMO inh	SENP1 inh conf	SENP1 kin conf
O=C(Nc1nccs1)c1cc2cc(Cl)ccc2oc1=O	i	1.0	-0.9	-1.4	44.6*	-14.2	96.5*	82.6*
CC(C)(C)c1cccc(C2(O)C(=O)c3ccccc3C2=O)c1O	i	-1.7	-1.2	-0.2	3.0	-2.3	x	x
COc1nc(-c2ccc(C)cc2)ccc1-c1noc(-c2cccnc2)n1	i	5.0	1.1	10.5	-55.2	13.1	x	x
COc1cccc(NC(=O)Cc2nc(-c3ccccc3)sc2-c2ccc(C)cc2)c1	i	4.0	-4.2	3.7	-9.5	-19.0	x	x
CCOC(=O)c1nnn(CC(=O)N2N=C(c3ccc(Cl)cc3)CC2c2ccc(OC)cc2)c1C(=O)OCC (stereo not given)	i	-0.4	-2.7	0.5	0.4	14.0	x	x
CCCCCNC(=O)C(C1CC1)n1c(=O)c(-c2cc3ccccc3[nH]2)nc2ccccc21 (stereo not given)	x	-0.5	x	-0.1	-17.2	x	x	x
COC(=O)[C@H]1C[C@@H]1[C@H](NS(=O)(=O)c1ccc2ccccc2c1)c1ccccc1	i	2.6	-2.8	-5.7	2.1	-6.2	x	x
Cc1ccc(C(=O)N(CCC2=CCCCC2)c2c(N)n(Cc3ccccc3)c(=O)[nH]c2=O)o1	i	2.6	-1.1	1.2	-3.8	x	x	x
COc1cc(/C=C/c2onc(C)c2[N+](=O)[O-])cc(OC)c1OC	i	0.7	2.6	1.3	48.6*	x	9.3	10.1
CC(C)C(=O)N(Cc1ccccc1)S(=O)(=O)c1ccc2c(c1)oc(=O)n2C	x	17.8	8.4	11.4	42.7*	-3.1	16.4	13.2
Cc1cc(C(=O)NCc2ccccc2F)c2ccccc2n1	i	-5.9	9.3	1.5	42.9*	13.1	50.9*	40.6*
Brc1ccc(-c2nc3ncccn3c2Nc2ccc3c(c2)OCCO3)o1	i	6.6	-4.4	-0.6	34.6*	5.3	9.5	3.4
COc1ccc(CNC(=O)COC(=O)c2ccc3ccccc3n2)cc1	i	7.6	x	-3.8	37.6*	x	26.1	23.1
CN1C[C@H](C(=O)N[C@]2(C)O[C@@]3(O)[C@@H]4CCCN4C(=O)[C@H](Cc4ccccc4)N3C2=O)CC2c3cccc4[nH]cc(c34)C[C@H]21 (stereo not given in full)	i	3.3	-6.3	5.3	33.6*!	x	-5.6	-2.4
CC(C)CN1C(=O)/C(=C/c2c(N3CCc4ccccc4C3)nc3ccccn3c2=O)SC1=S	x	x	x	x	x	15.5	x	x
CN(C)CCNc1ccc(CO)c2oc3ccc(O)cc3c(=O)c12	i	-0.8	x	7.2	58.5*	x	64.6*	38.8*
c1ccc(CN2CCN(C3=Nc4cccc5cccc3c45)CC2)cc1	i	-3.0	x	1.6	82.5*	11.6	89.3*	53.1*
COc1cc(/C=C2\SC(=S)N(CCC(=O)Nc3ccc(O)cc3)C2=O)cc(OC)c1OC	i	-1.7	-0.3	2.4	14.2	20.0	x	x
COc1cccc(C2CC(C(F)(F)F)n3nc(C(=O)Nc4c(C)n(C)n(-c5ccccc5)c4=O)cc3N2)c1 (stereo not given)	i	2.8	-3.0	1.5	27.0*	6.8	12.6	7.3
